These results are taken from ChEMBL document CHEMBL2040725, “In vitro and in vivo biological evaluation of new 4,5-disubstituted 1,2,3-triazoles as cis-constrained analogs of combretastatin A4” (Eur J Med Chem, 2012).

The nature of data set [1]: Inhibition of tubulin polymerization preincubated for 45 mins before GTP addition measured after 2 hrs by DAPI-based fluorescenct assay. The method in brief: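 Tubulin (97% pure, 1 mg/ml final) in PME buffer (100 mM PIPES, MgSO₄, 2 mM EGTA) with 10 µM DAPI. Compounds from 30 µM in 3-fold decrements, triplicate wells, colchicine as full-inhibition control. 45 min preincubation at room temperature, then 1 mM GTP added and held 2 h at 37 °C. Fluorescence read at ex 360/em 450 nm. Percent inhibition taken relative to colchicine; IC50 = 50% inhibition.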

The next data set has as its system B16. Put plainly: Cytotoxicity against mouse B16 cells assessed as cell viability after 48 hrs by MTT assay. It counts as functional, cell-based. The settings on record: B16, 48 h. The method in brief:
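Murine B16 melanoma cells in DMEM with 10% FBS, 2 mM L-glutamine and antibiotics, 37 °C, 5% CO₂. Incubated 48 h, then MTT read at 562 nm with background subtraction. IC50 from concentration-response curves.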
For orientation: Tetrazolium dyes change colour on reduction, which living cells bring about.

Data set [2] in a line: Antivascular activity against human EAhy926 cells assessed as the minimum concentration required to elicit rounding up of cells after 2 hrs by microscopic analysis. It counts as functional, EA.hy 926. The method in brief: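 EAhy 926 cells (HUVEC fused with A549) grown in DMEM with 10% FBS, 2 mM L-glutamine and antibiotics. Top concentration 100 µM, then two-fold serial dilutions. Wells photographed at 100× and 200×. Value = lowest concentration rounding up >15% of cells per field; 1% DMSO control.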

For data set [3], the system named is Colon 26. As to the kind of experiment: Antitumor activity against mouse Colon 26 cells allografted in BALB/cJRj mouse assessed as reduction in tumor volume at 150 mg/kg, ip administered on days 3-7 and 10-14 post implantation relative to control. Type of data set: functional. Also noted: scale not given: the % may be the effect or the level left. The conditions noted are these: route intraperitoneal. The method in brief: (§1)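 Female BALB/cJRj mice (about 18 g), 5 per group. Colon 26 tumor fragments (30-60 mg) implanted s.c. bilaterally in the axilla on day 0. Dosing i.p. on days 3-7 and 10-14 in saline with 5% DMSO and 5% polysorbate 80, 0.2 ml. Tumors measured daily by caliper, volume = length × width² × 0.5. %T/C = median treated/control, taken when control tumors reached 1500 mm³. T-C growth delay also recorded.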

Data set [4] in a line: Toxicity in mouse ip dosed BALB/cJRj mouse allografted with mouse Colon 26 cells compound administered on days 3-7 and 10-14 post implantation relative to control. It counts as organism-based. The conditions noted are these: in vivo. The method in brief:
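Female BALB/cJRj mice (~18 g) with bilateral subcutaneous axillary Colon 26 fragments (30-60 mg) implanted on day 0; 5 mice/group. Daily fresh doses in saline with 5% DMSO and 5% polysorbate 80, given ip on days 3-7 and 10-14; solvent-treated controls. Mice weighed daily and checked for clinical toxicity signs; tumours measured daily by caliper.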

In data set [5] the test system is Colon 26. Put plainly: Antitumor activity against mouse Colon 26 cells allografted in BALB/cJRj mouse assessed as tumor growth delay time at 150 mg/kg, ip administered on days 3-7 and 10-14 post implantation relative to control. It counts as functional. The conditions noted are these: route intraperitoneal. The method in brief:
as §1

Data set [6] has as its system Colon 26. As to the kind of experiment: Antitumor activity against mouse Colon 26 cells allografted in BALB/cJRj mouse assessed as reduction in tumor volume at 100 mg/kg, ip administered on days 3-7 and 10-14 post implantation relative to control. It counts as functional. Also on record: scale not given: the % may be the effect or the level left. The settings on record: route intraperitoneal. The method in brief: as §1

Data set [7] concerns Colon 26. As to the kind of experiment: Antitumor activity against mouse Colon 26 cells allografted in BALB/cJRj mouse assessed as tumor growth delay time at 100 mg/kg, ip administered on days 3-7 and 10-14 post implantation relative to control. Type of data set: functional. The conditions noted are these: route intraperitoneal. The method in brief: as §1
The next data set relates to EA.hy 926. As to the kind of experiment: Antivascular activity against human EAhy926 cells assessed as rounding up of cells at 1 uM after 2 hrs by microscopic analysis. Type of data set: functional, cell-based.

Calls of active or inactive are those of the source. No cut-off for these calls is given here.

Usually IC50 stands for the point on the concentration scale where inhibition reaches its midpoint. For the compound `COc1ccc(/C=C\c2cc(OC)c(OC)c(OC)c2)cc1O` [COMBRETASTATIN A4], the half-maximal inhibitory concentration (IC50) amounted to 0.3 µM in [1] and 0.003 µM in the data set with B16. Moreover, the Activity in data set [2] was determined as 0.006 µM.
Regarding `COc1cc(/C=C(/Cc2cc(OC)c(OC)c(OC)c2)[N+](=O)[O-])cc(OC)c1OC`, the IC50 was found to be 22.4 µM in data set [1] and 3.3 µM in the data set with B16. Besides, in data set [2], the Activity stood at 6.3 µM.
As to `COc1cc(-c2nn[nH]c2Cc2c[nH]c3ccccc23)cc(OC)c1OC`, the IC50 in data set [1] is above 30 µM; in the data set with B16, 10.7 µM. In addition, in data set [2], the Activity was found to be 50 µM.
Turning to `COc1cc(C/C(=C/c2ccc(Cl)cc2Cl)[N+](=O)[O-])cc(OC)c1OC`, the 50% inhibitory concentration (IC50) in data set [1] is 21.9 µM; with B16 it was 2.6 µM. For the same compound, in data set [2], the Activity was determined as 3.1 µM.
Consider `COc1cc(C/C(=C/c2ccc(Cl)c(Cl)c2)[N+](=O)[O-])cc(OC)c1OC`, for which the IC50 in [1] is 15.5 µM; with B16, 4.6 µM. The Activity in [2] worked out at 3.1 µM.
Turning to `COc1ccc(-c2nn[nH]c2Cc2cc(OC)c(OC)c(OC)c2)cc1F`, the 50% inhibitory concentration (IC50) amounted to 12 µM in [1] and 31 µM in the data set with B16. Besides, in [2], the Activity is 2.5 µM.
With `COc1ccc(Cc2[nH]nnc2-c2cc(OC)c(OC)c(OC)c2)cc1O`, the IC50 in [1] came to 1.7 µM; in the data set on B16 it was 22.9 µM. In addition, the Activity in data set [2] was 0.6 µM.
For `COc1cc(/C=C(/Cc2cc(OC)c(OC)c(OC)c2)[N+](=O)[O-])ccc1O`, the concentration for half-maximal inhibition (IC50) in data set [1] is above 30 µM; in the data set on B16, 2.6 µM. Also, the Activity in data set [2] is 6.3 µM.
Turning to `COc1ccc(/C=C(/Cc2cc(OC)c(OC)c(OC)c2)[N+](=O)[O-])cc1F`, the IC50 in [1] was determined as 1.6 µM; with B16, 2.9 µM. Moreover, the Activity in data set [2] amounted to 0.8 µM.
On to `COc1ccc(/C=C(/Cc2cc(OC)c(OC)c(OC)c2)[N+](=O)[O-])cc1[N+](=O)[O-]`, for which the concentration for half-maximal inhibition (IC50) in data set [1] was found to be 8.9 µM; in the data set on B16, 3.5 µM. Also, the Activity in data set [2] came to 3 µM.
Consider `COc1cc(Cc2[nH]nnc2-c2ccc3c(c2)OCO3)cc(OC)c1OC`, for which the IC50 in data set [1] was above 30 µM; with B16, 38 µM. The Activity in [2] came to 25 µM.
As for `COc1cc(C/C(=C/c2ccc3c(c2)OCO3)[N+](=O)[O-])cc(OC)c1OC`, the IC50 amounted to 10.5 µM in [1] and 3 µM in the data set with B16. Besides, the Activity in data set [2] is 0.4 µM.
Take `COc1ccc(-c2nn[nH]c2Cc2cc(OC)c(OC)c(OC)c2)cc1[N+](=O)[O-]`: the values for the IC50 (in data set [1]; with B16) were above 30 µM and 50.1 µM, respectively. Also, the Activity in [2] was found to be 25 µM.
As for `COc1ccc(/C=C(/Cc2cc(OC)c(OC)c(OC)c2)[N+](=O)[O-])cc1O`, the half-inhibitory concentration (IC50) is 0.9 µM in data set [1] and 4 µM with B16. The Activity with Colon 26 [3] came to 52%; in [2], 0.2 µM. This compound also gave an MTD in data set [4] of 150 mg/kg. Besides, in the data set with Colon 26 [5], the Time was determined as 2 days.
For the compound `COc1ccc(-c2nn[nH]c2Cc2cc(OC)c(OC)c(OC)c2)cc1N`, the figures for the half-inhibitory concentration (IC50) (in data set [1]; with B16) were 1.8 µM and 14.8 µM, respectively. The Activity in [2] came to 0.2 µM.
`COc1ccc(-c2nn[nH]c2Cc2cc(OC)c(OC)c(OC)c2)cc1O`: the 50% inhibitory concentration (IC50) was determined as 1.2 µM in [1] and 1.6 µM in the data set on B16. Besides, the MTD in data set [4] worked out at 100 mg/kg. Further, the Activity turned out to be 0.13 µM in data set [2] and 60% in the data set on Colon 26 [6]. Also, the Time in the data set on Colon 26 [7] came out at 2.7 days. Besides, the outcome in the data set with EA.hy 926 was Active.
In the case of `COc1cc(-c2nn[nH]c2Cc2cc(OC)c(OC)c(OC)c2)ccc1O`, the half-maximal inhibitory concentration (IC50) in [1] was above 30 µM; in the data set with B16, above 100 µM. Further, the Activity in data set [2] was above 100 µM.
For `COc1ccc(C/C(=C/c2cc(OC)c(OC)c(OC)c2)[N+](=O)[O-])cc1O` the same measures were 0.9 µM, 2.9 µM and 0.6 µM.
Turning to `COc1cc(/C=C(/Cc2c[nH]c3ccccc23)[N+](=O)[O-])cc(OC)c1OC`, the half-maximal inhibitory concentration (IC50) came to 5.2 µM in [1] and 5.5 µM with B16. Further, the Activity in [2] is 1.6 µM.
For `COc1cc(Cc2[nH]nnc2-c2ccc(Cl)cc2Cl)cc(OC)c1OC`, the IC50 is above 30 µM in data set [1] and 41.7 µM with B16. The Activity in data set [2] was above 100 µM.
For the compound `COc1cc(/C=C(/Cc2cc(OC)c(OC)c(OC)c2)[N+](=O)[O-])cc(OC)c1O`, the values for the 50% inhibitory concentration (IC50) (in data set [1]; with B16) were 23.4 µM and 3.2 µM, respectively. Besides, in data set [2], the Activity was 12.5 µM.
